# From ChEMBL document CHEMBL1123059, “2-(beta-Arylethylamino)- and 4-(beta-arylethylamino)quinazolines as phosphodiesterase inhibitors” (J Med Chem, 1985)
# What was measured:
# [1] = test system: cAMP phosphodiesterase (Bos taurus); assay: Ratio of Ki/Km for inhibition of bovine heart cAMP-phosphodiesterase
# [2] = molecular target: cAMP phosphodiesterase (Bos taurus); assay: Inhibition of bovine heart cAMP-phosphodiesterase
# Cavia porcellus [3] = species on record: Cavia porcellus; assay: Percentage relaxation of guinea pig tracheal preparation relative to papaverine at 42 uM; format: functional, Trachea
# Outline: (§1)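 Spiral trachea strips from female Hartley guinea pigs (300-500 g) were held in Krebs-Henseleit at 37 °C under 95% O2/5% CO2. Cumulative doses of the hydrochloride salt were given, then papaverine 10 μg/mL as the supramaximal reference. Relaxation at the stated concentration is given as % of papaverine maximum, with vehicle-corrected controls.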
# Cavia porcellus [4] = species on record: Cavia porcellus; assay: Percentage relaxation of guinea pig tracheal preparation relative to papaverine at 84 uM; format: functional, Trachea
# Outline: as §1
# Cavia porcellus [5] = species on record: Cavia porcellus; assay: Percentage relaxation of guinea pig tracheal preparation relative to papaverine at 98 uM; format: functional, Trachea
# Outline: as §1
# [6] = molecular target: cAMP phosphodiesterase (Bos taurus); assay: Inhibition of bovine heart cAMP-phosphodiesterase; remark: listed apart in the source
# Cavia porcellus [7] = species on record: Cavia porcellus; assay: Relaxation in guinea pig tracheal preparation relative to papaverine, range 52.5-75.9; format: functional; conditions: Trachea, read-out: ED50 (the source's name)
# Cavia porcellus [8] = species on record: Cavia porcellus; assay: Relaxation in guinea pig tracheal preparation relative to papaverine, range 162-589; format: functional; conditions: Trachea, read-out: ED50 (the source's name)
# Cavia porcellus [9] = species on record: Cavia porcellus; assay: Percentage relaxation of guinea pig tracheal preparation relative to papaverine at 70 uM; format: functional, Trachea
# Outline: as §1
# Cavia porcellus [10] = species on record: Cavia porcellus; assay: Relaxation in guinea pig tracheal preparation relative to papaverine, range 33.1-91.2; format: functional; conditions: Trachea, read-out: ED50 (the source's name)
# Cavia porcellus [11] = species on record: Cavia porcellus; assay: Relaxation in guinea pig tracheal preparation relative to papaverine, range 63.1-79.4; format: functional; conditions: Trachea, read-out: ED50 (the source's name)
# Cavia porcellus [12] = species on record: Cavia porcellus; assay: Percentage relaxation of guinea pig tracheal preparation relative to papaverine at 20 uM; format: functional, Trachea
# Outline: as §1
# Cavia porcellus [13] = species on record: Cavia porcellus; assay: Relaxation in guinea pig tracheal preparation relative to papaverine; format: functional; conditions: Trachea, read-out: ED50 (the source's name)
SMILES,Ratio [1],IC50 [2] [µM],IC50 [6] [µM],also measured
CCN(CC)c1nc(NCC(O)c2ccc(O)c(CO)c2)nc2cc(OC)c(OC)cc12.Cl (stereo not drawn),0.69,339,–,Max relaxation (Cavia porcellus [3]): 36%
CCN(CC)c1nc(NCC(O)c2cccc(O)c2)nc2cc(OC)c(OC)cc12 (stereo not drawn),1.15,295,–,Max relaxation (Cavia porcellus [4]): 11.5%
CCN(CC)c1nc(NCC(O)c2ccccc2)c2cc(OC)c(OC)cc2n1 (stereo not drawn),0.64,–,350,Max relaxation (Cavia porcellus [5]): 46%
CCN(CC)c1nc(NCC(O)c2ccc(O)c(CO)c2)c2cc(OC)c(OC)cc2n1.Cl (stereo not drawn),0.81,–,428,EC50 (Cavia porcellus [7]): 63.1 µM
CCN(CC)c1nc(NCCc2ccccc2)nc2cc(OC)c(OC)cc12,0.054,–,87,EC50 (Cavia porcellus [8]): 234 µM
CCN(CC)c1nc(NCCc2ccccc2)c2cc(OC)c(OC)cc2n1,0.107,16,–,Max relaxation (Cavia porcellus [9]): 29%
CCN(CC)c1nc(NCC(O)c2ccccc2)nc2cc(OC)c(OC)cc12 (stereo not drawn),1.88,328,–,EC50 (Cavia porcellus [10]): 49 µM
Cn1c(=O)c2nc[nH]c2n(C)c1=O [THEOPHYLLINE],–,–,–,EC50 (Cavia porcellus [11]): 70.8 µM
CCN(CC)c1nc(NCC(O)c2cccc(O)c2)c2cc(OC)c(OC)cc2n1.Cl (stereo not drawn),0.73,–,610,Max relaxation (Cavia porcellus [12]): 28%
CCN(CC)c1nc(NCC(O)c2cc(O)cc(O)c2)nc2cc(OC)c(OC)cc12.Cl (stereo not drawn),0.43,432,–,EC50 (Cavia porcellus [13]): 26.9 µM
